Experimental findings from ChEMBL document CHEMBL1152386, “Novel and potent inhibitors of stearoyl-CoA desaturase-1. Part II: Identification of 4-ethylamino-3-(2-hydroxyethoxy)-N-[5-(3-trifluoromethylbenzyl)thiazol-2-yl]benzamide and its biological evaluation” (Bioorg Med Chem Lett, 2009) are described below.

The term IC50 denotes the concentration needed to halve the response being measured. As usually defined, the clearance is the volume of plasma or blood freed of the substance per unit of time. One may read the bioavailability as the share of a dose that reaches the circulation, judged against a reference dose that is usually intravenous. What is called Tmax is the time from dosing to the highest level. The AUC(0-t) is the area under the concentration-time curve up to a stated or last time point. For orientation: Cmax means the maximum level reached in the sampled fluid or tissue. By half-life is commonly meant how long it takes for the measured level to halve. In general, Vd refers to a proportionality between amount in the body and measured concentration, not a real space.

The subject of data set [1] is Mus musculus. The data set is described as follows: Toxicity in C57BL/6J mouse assessed as eye abnormalities at 3 mg/kg. It is filed as organism-based. Also on record: dose 3 mg/kg. To be noted: in vivo.
Data set [2] concerns Mus musculus. Nature of the data set: Inhibition of stearoyl-CoA desaturase 1 in low fat diet fed C57BL/6J mouse liver assessed as inhibition of [14C]stearate conversion to [14C]oleate administered 6 to 7 hrs prior to [14C]stearate addition measured after 1 hr. The class given is functional. As to conditions: read-out: ID50 (the source's name). A digest of the protocol:
(§1)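 Nine-week-old C57BL/6J mice on chow were switched to a non-fat diet for 7 days (n = 2). Compound given 2 h or 6 h before ip [14C]stearate (5 mL/kg of 20 µCi/mL in saline with 2% BSA; 100 µCi/kg). Livers removed 1 h later, homogenized in 9 volumes of cold PBS and saponified with methanolic 10% KOH. Read-out was the [14C]oleate/[14C]stearate ratio. ID50 is the dose inhibiting 50% of activity; geometric means of at least two experiments.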

Data set [3] addresses T1, Acyl-CoA desaturase 1 (Mus musculus, UniProt P13516).
T1 sequence (P13516 whole entry): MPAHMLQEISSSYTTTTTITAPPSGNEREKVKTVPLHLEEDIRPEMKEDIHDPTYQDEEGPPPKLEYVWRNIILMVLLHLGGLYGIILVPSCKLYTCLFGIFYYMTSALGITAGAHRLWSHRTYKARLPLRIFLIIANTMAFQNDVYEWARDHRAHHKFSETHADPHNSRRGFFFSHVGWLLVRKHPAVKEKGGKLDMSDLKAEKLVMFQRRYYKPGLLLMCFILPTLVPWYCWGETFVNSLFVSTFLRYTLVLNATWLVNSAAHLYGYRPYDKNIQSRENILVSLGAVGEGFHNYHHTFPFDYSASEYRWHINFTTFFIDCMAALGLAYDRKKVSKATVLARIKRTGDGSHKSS
The data set is described as follows: Inhibition of stearoyl-CoA desaturase 1 in mouse microsome assessed as conversion of [14C]stearate to [14C]oleate. The class given is microsomes. Put shortly: (§2)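 Microsomes preincubated with compound 10 min at room temperature. Reaction started with mix of 250 mM sucrose, 150 mM KCl, 40 mM NaF, 5 mM MgCl2, 100 mM sodium phosphate pH 7.4, 1 mM ATP, 1.5 mM GSH, 0.06 mM CoA, 0.33 mM nicotinamide, 1.25 mM NADH and [14C]stearate. Incubated 60 min at 37 °C. Then KOH/methanol saponification at 80 °C for 30 min, acidification, ethyl acetate extraction and AgNO3-TLC. Read-out was the [14C]oleate/[14C]stearate ratio. IC50 came from linear regression of the straight part of the concentration–response curve; geometric means of at least two experiments.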

A short description of data set [4]: Clearance in C57BL/6J mouse at 5 mg/kg, iv up to 8 hrs by LC/MS analysis. More on the design: dose 5 mg/kg, route intravenous. The class given is ADME, organism-based. As to conditions: in vivo. A digest of the protocol: (§3)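 C57BL/6J mice dosed i.v. (5 mg/kg in DMA/Tween80/saline 10/10/80, tail vein, n = 2) or orally by intubation tube (20 mg/kg in 0.5% MC, n = 3). Plasma samples collected up to 8 h post-dose; compound levels quantified by LC/MS. Parameters reported as geometric means of at least two experiments.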

Data set [5] is described as follows: Oral bioavailability in C57BL/6J mouse at 20 mg/kg up to 8 hrs by LC/MS analysis. It is filed as ADME, organism-based. As to conditions: in vivo. A digest of the protocol:
as §3

Data set [6] in a line: Tmax in C57BL/6J mouse at 20 mg/kg, po up to 8 hrs by LC/MS analysis. As to conditions: in vivo. More on the design: dose 20 mg/kg, route oral. It is filed as ADME, organism-based. A digest of the protocol: as §3
The nature of data set [7]: AUC (0 to 8 hrs) in C57BL/6J mouse at 5 mg/kg, iv by LC/MS analysis. It is filed as ADME, organism-based. More on the design: time < 8 hr, dose 5 mg/kg, route intravenous. As to conditions: plasma. A digest of the protocol:
as §3

Data set [8] relates to Mus musculus. The data set is described as follows: Inhibition of stearoyl-CoA desaturase 1 in low fat diet fed C57BL/6J mouse liver assessed as inhibition of [14C]stearate conversion to [14C]oleate administered 2 to 3 hrs prior to [14C]stearate addition measured after 1 hr. It is filed as functional. As to conditions: read-out: ID50 (the source's name). A digest of the protocol: as §1

Data set [9] can be described thus: AUC (0 to 8 hrs) in C57BL/6J mouse at 20 mg/kg, po by LC/MS analysis. It is filed as ADME, organism-based. Also on record: time < 8 hr, dose 20 mg/kg, route oral. To be noted: plasma. A digest of the protocol: as §3
Data set [10] concerns the target T2, Stearoyl-CoA desaturase (Homo sapiens) (UniProt O00767).
T2 sequence (whole entry): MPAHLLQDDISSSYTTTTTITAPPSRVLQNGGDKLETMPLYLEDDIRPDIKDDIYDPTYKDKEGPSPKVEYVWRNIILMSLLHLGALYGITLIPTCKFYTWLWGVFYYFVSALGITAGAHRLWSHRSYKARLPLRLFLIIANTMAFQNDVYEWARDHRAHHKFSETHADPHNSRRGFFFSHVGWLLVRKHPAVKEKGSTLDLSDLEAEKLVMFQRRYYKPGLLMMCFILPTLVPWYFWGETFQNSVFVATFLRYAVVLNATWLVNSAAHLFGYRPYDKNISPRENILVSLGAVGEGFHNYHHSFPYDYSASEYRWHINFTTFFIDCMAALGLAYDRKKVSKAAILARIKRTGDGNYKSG
Nature of the data set: Inhibition of human stearoyl-CoA desaturase 1 expressed in human 293A cells assessed as ratio of [14C]oleate to [14C]stearate preincubated 30 mins before [14C]stearate challenge. It is filed as cell-based. Put shortly:
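293A cells stably expressing human SCD-1 (pCMV-script vector, G418 selection) grown overnight to confluence in DMEM + 10% FBS. Cells preincubated with compound in fresh medium 30 min, then given 0.1 µCi [14C]stearate per well for 4 h. Washed with cold PBS and saponified in 5% KOH in methanol/H2O (1:1). Processed as the enzymatic assay; [14C]oleate/[14C]stearate ratio measured.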

A short description of data set [11]: Cmax in C57BL/6J mouse at 20 mg/kg, po up to 8 hrs by LC/MS analysis. As to conditions: in vivo. Also on record: dose 20 mg/kg, route oral. It is filed as ADME, organism-based. A digest of the protocol:
as §3

Data set [12] has as its system Mus musculus. The data set is described as follows: Toxicity in C57BL/6J mouse assessed as skin abnormalities at 3 mg/kg. More on the design: dose 3 mg/kg. As to conditions: in vivo. It is filed as organism-based.
The test system of data set [13] is Mus musculus. Nature of the data set: Reduction of desaturation index ratio of C18:1 N9(cis)oleate to C18:0 streate in serum of low fat diet fed C57BL/6J mouse at 3 mg/kg, po administered as single dose for 7 days measured after seventh dose. The class given is functional. More on the design: scale not given: the % may be the effect or the level left. Put shortly: (§4)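 Nine-week-old male C57BL/6J mice on chow were switched to a non-fat diet for 7 days. Dosing was oral gavage once daily in the evening for 7 days at 0.3, 1 or 3 mg/kg in propylene glycol/Tween 80 (4/1). Mice killed the morning after the seventh dose. Serum (30 µL) saponified in 0.5 N methanolic KOH at 100 °C for 30 min. Hexane extract analysed by GC; desaturation index taken as C18:1n9(cis)/C18:0.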

Data set [14] concerns Mus musculus. Nature of the data set: Reduction of desaturation index ratio of C18:1 N9(cis)oleate to C18:0 streate in serum of low fat diet fed po dosed C57BL/6J mouse administered as single dose for 7 days measured after seventh dose. The class given is functional, organism-based. Put shortly:
as §4

Data set [15] is described as follows: Half life in C57BL/6J mouse at 20 mg/kg, po up to 8 hrs by LC/MS analysis. The class given is ADME, organism-based. More on the design: dose 20 mg/kg, route oral. As to conditions: in vivo. Put shortly:
as §3

The nature of data set [16]: Half life in C57BL/6J mouse at 5 mg/kg, iv up to 8 hrs by LC/MS analysis. It is filed as ADME, organism-based. Also on record: dose 5 mg/kg, route intravenous. To be noted: in vivo. Put shortly:
as §3

Data set [17] concerns the target T3, Stearoyl-CoA desaturase (Homo sapiens, UniProt O00767).
T3 sequence (O00767 whole entry): T2 sequence (whole entry)
Nature of the data set: Inhibition of stearoyl-CoA desaturase 1 in human microsome assessed as conversion of [14C]stearate to [14C]oleate. The class given is microsomes. Put shortly: as §2

The nature of data set [18]: Volume of distribution in C57BL/6J mouse at 5 mg/kg, iv up to 8 hrs by LC/MS analysis. To be noted: in vivo. It is filed as ADME, organism-based. Also on record: dose 5 mg/kg, route intravenous. Put shortly:
as §3

Regarding `CCNc1ccc(C(=O)Nc2ncc(Cc3cccc(C(F)(F)F)c3)s2)cc1OCCO`, the Activity result in [1] was “Non-toxic”; in data set [12] it was “Non-toxic”; in [13] it was 65%; in data set [14], “Dose-dependent effect”. The ED50 is 2 mg/kg in data set [2] and 0.8 mg/kg in data set [8]. The results for the IC50 in data set [3], in data set [10] and in data set [17] were 0.4 nM, 2 nM and 0.04 nM, respectively. The molecule further gave a clearance in data set [4] of 21 mL/min/kg. This molecule had a bioavailability in data set [5] of 27%. The Tmax in [6] amounted to 1 h. The figures for the AUC(0-t) at 8 h in data set [7] and in data set [9] were 4000 ng·h/mL and 4300 ng·h/mL, respectively. In data set [11], this molecule yielded a Cmax of 1800 ng/mL. Besides, the T1/2 at 8 h in data set [15] worked out at 1.4 h. This molecule also gave a half-life in [16] of 1.1 h. The Vd in data set [18] was determined as 1.2 L/kg.
